# Screening data: PubChem BioAssay, several laboratories
# APOBEC3A inh: human APOBEC3A DNA deaminase inhibition. AID 493011. actives 0.41% (n = 330,000). inhibition, % at 20 µM. P31941. recombinant A3A, FAM/TAMRA ssDNA deamination fluorescence;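 active = at least 40% inhibition at 20 µM here, with at most 30% in a related deaminase screen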
# Target sequence (P31941 whole entry, looked up): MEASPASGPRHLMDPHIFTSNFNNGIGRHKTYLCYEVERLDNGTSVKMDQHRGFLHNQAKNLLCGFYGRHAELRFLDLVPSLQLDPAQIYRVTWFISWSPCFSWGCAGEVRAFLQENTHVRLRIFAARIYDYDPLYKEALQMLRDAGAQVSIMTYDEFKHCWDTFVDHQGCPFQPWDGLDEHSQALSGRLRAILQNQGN
# APOBEC3G inh: APOBEC3G (human) deaminase inhibition; Q9HC16; recombinant A3G, ssDNA deamination FAM/TAMRA fluorescence; actives 0.28% (n = 330,000); AID 493012; inhibition, % at 20 µM;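 active = inhibition of at least 40% at 20 µM, with no more than 30% in the related APOBEC3A deaminase screen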
# Target sequence (Q9HC16 whole entry, looked up): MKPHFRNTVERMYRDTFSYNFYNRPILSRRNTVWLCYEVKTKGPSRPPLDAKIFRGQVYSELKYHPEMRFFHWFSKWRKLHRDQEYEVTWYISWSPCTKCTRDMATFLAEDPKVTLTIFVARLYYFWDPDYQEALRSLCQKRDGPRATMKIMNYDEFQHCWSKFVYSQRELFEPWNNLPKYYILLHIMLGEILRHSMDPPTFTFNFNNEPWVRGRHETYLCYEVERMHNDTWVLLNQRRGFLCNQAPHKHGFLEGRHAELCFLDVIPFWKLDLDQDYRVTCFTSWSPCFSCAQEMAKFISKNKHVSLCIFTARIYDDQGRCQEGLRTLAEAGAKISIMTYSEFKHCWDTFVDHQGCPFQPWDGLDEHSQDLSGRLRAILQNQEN
# CAL PDZ FP-1: inhibitors of human CAL PDZ peptide binding | actives 0.02% (n = 330,000) | Q9HD26 | purified CAL PDZ, TMR-peptide fluorescence polarization, 1 h | AID 504414 | inhibition, % at 20 µM;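 active = highest replicate inhibition of at least 40%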
#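 Test system: purified CerCALP PDZ construct; Compound dosing: one concentration, 20 µM compound; Also added: TMR-labelled reporter peptide T*-PRC34 bound in PDZ groove; Read-out: inhibition from polarization loss; Controls: unlabelled peptide and DMSO controls; Signal: FP readout, S and P plane fluorescence; Incubation: 1 h at RT.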
# LANA DNA inh: KSHV C-LANA DNA binding inhibition; inhibition, % at 9 µM; MBP-C-LANA/FAM-LBS DNA binding, fluorescence polarization; actives 0.078% (n = 340,000);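 active = highest replicate inhibition at or above 60% at 9 µM, even if other replicates fall short; inactive = all replicates below 60% inhibition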
# Keap1 Nrf2 FP: inhibitors of human Keap1-Nrf2 protein-protein interaction | Keap1 Kelch-Nrf2 peptide fluorescence polarization, 1536-well | actives 0.15% (n = 340,000) | Q14145 | inhibition, % at 9.4 µM; in the data active = inhibition above about 12%;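 also: human Keap1 Kelch domain with fluorescein labeled Nrf2 9mer peptide probe; higher means more block of Keap1 binding to Nrf2 peptide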
# CAL PDZ FP-2: CAL PDZ (human) peptide binding inhibition; actives 0.92% (n = 300,000); inhibition, % at 24.9 µM; purified CAL PDZ, TMR-peptide fluorescence polarization, 1 h;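 active = mean inhibition of at least 30% with at least half of replicates also reaching 30%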
# Numbers stand for hits; . = inactive; / = not tested or not shown. In the library only some 1.7% were active in any assay of this set; here they are far more common.
SMILES,APOBEC3A inh,APOBEC3G inh,CAL PDZ FP-1,LANA DNA inh,Keap1 Nrf2 FP,CAL PDZ FP-2
COc1ccccc1/C=C/C=N/n1c(-c2cc(C)[nH]n2)n[nH]c1=S,.,.,.,.,.,.
N#C/C(=C/c1cn(CC(=O)O)c2ccccc12)C(=O)Nc1ccccc1,.,.,.,.,.,.
O=C(NC(Cc1ccccc1)C(=O)O)c1ccco1 (centres undefined),.,.,.,.,.,32
COc1ccc(NS(=O)(=O)c2cc(NC(=O)Cc3n[nH]c(=O)c4ccccc34)ccc2OC)cc1,/,/,.,.,.,51.2
CC(C)CN1C(=O)c2ccc(NC(=O)Cc3ccccc3)cc2C1=O,.,.,.,.,.,74.3
CC(Oc1ccccc1F)C(=O)NNC(=O)c1cccc(S(=O)(=O)N2CCN(C)CC2)c1 (centres undefined),.,.,.,.,.,.
c1ccc(CCOn2ccnc2)cc1,.,.,.,.,.,.
Cc1ccc(-c2nn3c(C)nnc3s2)cc1NC(=O)c1ccc(-c2ccc(Cl)cc2Cl)o1,43,.,.,.,.,.
NC(=N\N=Cc1ccco1)/C(N)=N/N=Cc1ccco1,/,/,.,.,.,.
CCN(CC)C(=O)COc1coc(CN2CCN(c3ccc(F)cc3)CC2)cc1=O,.,.,.,.,.,.
COc1cccc(OC)c1C(=O)Nc1cccc(C(C)=O)c1,.,.,.,.,.,53
O=C1CN(C(=O)COc2ccc(F)cc2Br)c2ccccc2N1,.,.,.,.,.,67
CCN(CC(=O)Nc1ccc(NC(C)=O)cc1)C(=O)CCCSc1nc2ccccc2[nH]1,.,.,.,.,.,/
Cc1ccc2c(c1)CC1(CN2C)C(=O)OC2(CCCCC2)OC1=O,.,.,.,.,.,78
Cc1c(Cl)cccc1NC(=O)c1ccc(-n2ccnc2)nc1,.,.,.,.,.,.
O=C(CN1CCN(c2ccc(O)cc2)CC1)N1CCc2ccccc21,.,.,.,.,.,49
CCOc1ccc(N2CC(C(=O)Nc3cccc(S(=O)(=O)N4CCCCC4)c3)CC2=O)cc1 (centres undefined),.,.,.,.,.,.
CCN(C(=O)COC(=O)c1cccc(S(=O)(=O)N(C)C)c1)c1c(N)n(Cc2ccccc2)c(=O)[nH]c1=O,/,/,.,.,.,.
COc1ccc(OCCn2cnc3ccccc32)cc1,.,.,.,.,.,.
O=C(Cc1c(C(=O)O)[nH]c2ccccc12)NCCN1CCN(c2cccc(Cl)c2)CC1,.,.,.,.,.,62
COc1ccccc1Nc1n[nH]c(=S)s1,.,57,.,.,.,78
COc1ccccc1-c1ccc(SCc2ccc(F)cc2)nn1,.,.,.,.,.,79.9
O=C(CCNC(=O)c1ccco1)Nc1ccc(SC(F)F)cc1,.,.,.,.,.,.
O=C(COC(=O)CCC(=O)c1ccc(F)cc1)Nc1ccc2[nH]c(=O)[nH]c2c1,.,.,.,.,.,.
CC1CCN(CCC(=O)N/N=C/c2ccc([N+](=O)[O-])cc2)CC1,.,.,.,.,.,163
SMILES,APOBEC3A inh,APOBEC3G inh,CAL PDZ FP-1,LANA DNA inh,Keap1 Nrf2 FP,CAL PDZ FP-2
O=c1nc2ccccc2c(NS(=O)(=O)c2ccccc2)n1-c1ccccc1,.,.,.,.,.,36
CC(C)[C@H](NC(=O)OC(C)(C)C)C(=O)N/N=C/c1ccc2nccnc2c1,.,.,.,.,.,70
Nc1cc(=O)[nH]c(=O)n1CCCc1ccccc1,/,/,.,.,.,39
Cc1ccc(C(=O)NNC(=O)c2ccccc2)cc1S(=O)(=O)N1CCCCC1,.,.,.,.,.,.
O=C(Nc1ccccc1C(=O)Nc1ccncc1)c1ccccc1,.,.,.,.,.,43
O=c1c2ccccc2oc2cc(Br)ccc12,/,/,.,.,.,89
O=C(c1cc(-c2ccc(Cl)cc2Cl)on1)N1CCCC1,.,.,.,.,.,35
NC(=O)C1CCN(c2ccc3c(c2)S(=O)(=O)c2ccccc2C3=O)CC1,.,.,.,.,.,.
COc1ccccc1-n1c(CNC(=O)c2ccc(S(=O)(=O)N3CCOCC3)cc2)n[nH]c1=S,.,42,.,.,.,.
CCCCSc1nnc(-c2ccc(NC(=O)CCc3ccccc3)cc2)n1C,.,.,.,.,.,.
c1cncc(CSc2ccc(-c3ccc4c(c3)OCO4)nn2)c1,.,.,.,.,.,46
O=C(NCC1CCCO1)/C(=C\c1ccccc1F)NC(=O)c1ccccc1 (centres undefined),.,.,.,.,.,.
OC(CNCC1CCCO1)Cn1c2ccc(Cl)cc2c2cc(Cl)ccc21 (centres undefined),.,.,.,.,.,44
O=C(C1CC(=O)N(c2ccc3c(c2)OCCO3)C1)N1CCN(c2ccccc2O)CC1 (centres undefined),.,.,.,.,.,.
O=C(c1ccccc1)N1CCCc2ccccc21,.,.,.,.,.,.
CN(C)CCn1c2c(c(SCC(=O)Nc3ccccc3)nc1=O)CCCC2,.,.,.,.,.,.
O=C(Cn1cc(COc2ccc3ccc(=O)oc3c2)nn1)c1ccc(O)cc1,/,/,.,.,.,30
O=C(Nc1cccc2ccccc12)c1ccc(F)cc1,.,.,.,.,.,52
Cc1ccc(S(=O)(=O)Nc2cccc(-n3cnnn3)c2)cc1,.,.,.,.,.,53
CC(C)Oc1ccc(S(=O)(=O)N2CCOCC2)cc1NC(=O)C(C)Oc1ccc(F)cc1 (centres undefined),.,.,.,.,.,.
Cc1c(C(=O)N2CCN(c3ccc(F)cc3)CC2)sc2nc3n(c(=O)c12)CCC3,.,.,.,.,.,86
CCC(C)C(NC(=O)C(C)NC(=O)CNC(=O)CNC(=O)OCc1ccccc1)C(=O)OC (centres undefined),.,.,.,.,.,47
COC(=O)COc1ccc(NS(=O)(=O)c2cccc([N+](=O)[O-])c2)cc1,.,.,.,.,.,.
CC1CCCN(C(=O)Cn2cnc3c2c(=O)n(C)c(=O)n3C)C1 (centres undefined),.,.,/,.,.,36
CCOC(=O)C1=C(COC(=O)Cc2c(F)cccc2Cl)NC(=O)NC1C (centres undefined),.,.,.,.,.,.
CCc1ccc(/C=N\NC(=O)c2ccc(Br)o2)s1,.,.,.,.,.,.
